Source: publication PMC4589150 (Nature chemical biology, 2015)
Non-standard residues stand in square brackets, D forms with d. Residues, ends and D or L forms follow the SMILES beside them. No end group written: not given here. pS = N[C@@H](COP(=O)(O)O)C(=O)O

Legend:
53BP1-BRCT = 53BP1-BRCT (Homo sapiens, UniProt Q12888); test: Fluorescence anisotropy competition binding against fluorescein-pSQEY-OH
Summary of the method: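 Untagged 53BP1 tandem BRCT (6 μM; GST removed by PreScission, anion-exchange purified) with fluorescein-phospho-SQEY peptide (50 nM) and graded unlabelled competitor peptide. Buffer: 50 mM HEPES pH 7.5, 150 mM NaCl, 1 mM DTT. Anisotropy read after equilibration. IC50 from four-parameter sigmoidal fit. Ki from IC50 using bound/total ligand, receptor and direct-binding Kd.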

[1] = molecular target: histone H4 methylated K20 (Homo sapiens) (UniProt P62805); conditions: cited from earlier work
[2] = molecular target: GST-53BP1 residues 1702-1972 (BRCT domains fragment) (Homo sapiens, UniProt Q12888); type: binding
Summary of the method: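 GST-53BP1 (residues 1702-1972; E. coli-expressed, glutathione-affinity purified, dialysed), 200 nM, with probe 1 or probe 2 (5 μM), or with probe 1 plus γH2AX peptide (100 μM). Incubation 20 min on ice, then 365 nm UV for 15 min on ice. Cross-linking read by streptavidin Western blot. Two independent experiments.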

MDC1 = test: CLASPI 'selectivity filter' SILAC proteomics in HeLa lysate; type: binding; conditions: probes 5 μM, nocodazole-arrested HeLa lysate, SILAC LC-MS/MS
Summary of the method: (§1)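 Heavy (13C615N4-Arg 22 mg/L, 13C615N2-Lys 50 mg/L) or light SILAC-labelled HeLa S3 cells, nocodazole-arrested, lysed by cryogenic grinding. Lysates photo-cross-linked with γH2AX probe 1 or H2AX probe 2 (5 μM), combined, streptavidin-captured (0.5% SDS, 90 min RT), washed, dithionite-eluted. SDS-PAGE, in-gel trypsin digestion, LC-MS/MS on LTQ-Orbitrap, SILAC ratio quantitation. Forward and reverse label-swap runs.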

53BP1 = test: as above; type: binding; conditions: probes 5 μM, nocodazole-arrested HeLa lysate, SILAC LC-MS/MS
Summary of the method: as §1

POLG = test: as above; type: binding; conditions: probes 5 μM, nocodazole-arrested HeLa lysate, SILAC LC-MS/MS
Summary of the method: as §1

SIRT1 = test: as above; type: binding; conditions: probes 5 μM, nocodazole-arrested HeLa lysate, SILAC LC-MS/MS
Summary of the method: as §1

MCM2 = test: as above; type: binding; conditions: probes 5 μM, nocodazole-arrested HeLa lysate, SILAC LC-MS/MS
Summary of the method: as §1

fluorescein-SQEY-OH = molecular target: T1, fluorescein-SQEY-OH; test: fluorescence polarisation
T1 sequence (peptide, fluorescein on the N-terminus; free C-terminal carboxylate): SQEY

[3] = molecular target: fluorescein-phospho-SQEY-OH; test: fluorescence polarisation
MDC1-BRCT = molecular target: T2, MDC1-BRCT (Homo sapiens, UniProt Q14676); type: binding
T2 sequence (Q14676 1883-2089): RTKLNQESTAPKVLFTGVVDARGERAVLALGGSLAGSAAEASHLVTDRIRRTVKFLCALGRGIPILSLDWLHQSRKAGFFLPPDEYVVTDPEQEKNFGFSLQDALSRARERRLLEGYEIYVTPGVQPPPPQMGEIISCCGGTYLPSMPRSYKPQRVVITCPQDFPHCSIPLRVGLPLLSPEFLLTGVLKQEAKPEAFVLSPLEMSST
Summary of the method: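 E. coli-expressed, glutathione-affinity-purified MDC1-BRCT (200 nM) with biotinylated probe 1 (1 μM) and graded γH2AX competitor peptide (Ac-KKATQApSQEY-OH). Incubation 20 min on ice, then 365 nm UV for 15 min on ice. Cross-linked complexes detected by Western blot with streptavidin-based detection. Mean ± s.d., n=3.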

[4] = molecular target: 53BP1-BRCT (53BP1 tandem BRCT domains, residues 1702-1972), untagged (human) (UniProt Q12888); test: fluorescence polarisation
Sequence of 53BP1-BRCT (53BP1 tandem BRCT domains, residues 1702-1972), untagged (human) (Q12888 1702-1972): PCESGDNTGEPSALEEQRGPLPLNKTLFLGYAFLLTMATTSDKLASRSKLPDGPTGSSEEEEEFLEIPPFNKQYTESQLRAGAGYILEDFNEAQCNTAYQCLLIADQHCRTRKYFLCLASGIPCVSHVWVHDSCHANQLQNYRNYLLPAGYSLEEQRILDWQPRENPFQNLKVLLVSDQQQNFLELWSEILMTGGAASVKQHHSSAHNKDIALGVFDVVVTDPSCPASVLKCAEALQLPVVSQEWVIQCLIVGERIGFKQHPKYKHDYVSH

Sequence of GST-53BP1 residues 1702-1972 (BRCT domains fragment) (Q12888 1702-1972): as above
Sequence of 53BP1-BRCT (Q12888 1702-1972): as above
Sequence of 53BP1-BRCT (53BP1 tandem BRCT domains, residues 1702-1972), untagged (Q12888 1702-1972): as above

In the case of `NC(=O)CC[C@H](NC(=O)[C@@H](N)COP(=O)(O)O)C(=O)N[C@@H](CCC(=O)O)C(=O)N[C@@H](Cc1ccc(O)cc1)C(=O)O` [pSQEY-OH] (H-[pS]QEY-OH), the Ki (53BP1-BRCT) is reported as 7.5 ± 1.1 µM.

For “53BP1 tandem Tudor (from UniProt Q12888)”, the Kd [1] is listed as 20 µM.

For `CC(=O)N[C@@H](Cc1cn(CCc2ccc(O)c(N=Nc3ccc(C(=O)NCCOCCOCCOCCOCCNC(=O)CCCC[C@@H]4SC[C@@H]5NC(=O)N[C@@H]54)cc3)c2)nn1)C(=O)N[C@@H](CCCCN)C(=O)N[C@@H](CCCCN)C(=O)N[C@@H](C)C(=O)N[C@@H](Cc1ccc(C(=O)c2ccccc2)cc1)C(=O)N[C@@H](CCC(N)=O)C(=O)N[C@@H](C)C(=O)N[C@@H](COP(=O)(O)O)C(=O)N[C@@H](CCC(N)=O)C(=O)N[C@@H](CCC(=O)O)C(=O)N[C@@H](Cc1ccc(O)cc1)C(=O)O` [probe 1], the “photo-cross-linking to BRCT domains fragment (in words)” value ([2]; probe 5 μM, streptavidin Western blot, representative of 2 experiments) was “robust cross-linking”, the “enrichment ratio of MDC1, probe 1 relative to probe 2” value (MDC1) was 3.9 and the “enrichment ratio of 53BP1, probe 1 relative to probe 2” value (53BP1) was 4.9. The “enrichment ratio of POLG, probe 1 relative to probe 2” value (POLG) was 2.5–3.5, the “enrichment ratio of SIRT1, probe 1 relative to probe 2” value (SIRT1) was 2.5–3.5 and the “enrichment ratio of MCM2, probe 1 relative to probe 2” value (MCM2) was 2.5–3.5.

“53BP1-BRCT (53BP1 tandem BRCT domains, residues 1702-1972), untagged (from UniProt Q12888 1702-1972) (domain or fragment)” showed a percent of peptide bound at 50 μM 53BP1-BRCT (fluorescein-SQEY-OH) of 10% and a Kd [3] of 2.7 µM.

With `NC(=O)CC[C@H](NC(=O)[C@@H](N)COP(=O)(O)O)C(=O)N[C@@H](CCC(=O)O)C(=O)N[C@@H](Cc1ccc(O)cc1)C(N)=O` [pSQEY-NH2] (H-[pS]QEY-NH2) the Ki (53BP1-BRCT) was 25 ± 0.58 µM.

For “53BP1-BRCT R1811Q (from UniProt Q12888 1702-1972) (domain or fragment)”, the Kd [3] was 35 µM.

Work on `CC(=O)N[C@@H](CCCCN)C(=O)N[C@@H](CCCCN)C(=O)N[C@@H](C)C(=O)N[C@H](C(=O)N[C@@H](CCC(N)=O)C(=O)N[C@@H](C)C(=O)N[C@@H](COP(=O)(O)O)C(=O)N[C@@H](CCC(N)=O)C(=O)N[C@@H](CCC(=O)O)C(=O)N[C@@H](Cc1ccc(O)cc1)C(=O)O)[C@@H](C)O` [γH2AX peptide, Ac-KKATQApSQEY-OH, reference compound] (Ac-KKATQA[pS]QEY-OH) yielded an IC50 (MDC1-BRCT) of 4.4 ± 1.6 µM and a Kd [2] of under 100 µM.

Molecule “53BP1-BRCT K1814M (from UniProt Q12888 1702-1972) (domain or fragment)” has a Kd [3] of over 70 µM.

In the case of [pS]QEY-OH [unlabeled phospho-SQEY-OH tetrapeptide], the Ki [4] is reported as 7.5 µM.

[pS]QEY-NH2 [phospho-SQEY-NH2] gave a Ki [4] of 25 µM.

[pS]PTF-OH [phospho-SPTF-OH] gave a Ki [4] of 46 µM.
